Experiments:
[1] = target: T1, Muscarinic acetylcholine receptor M2 (Rattus norvegicus, UniProt P10980); assay: Binding affinity to the rat cardiac muscarinic acetylcholine receptor M2 using 0.3 nM [3H]N-methylscopolamine as radioligand
T1 sequence (P10980 whole entry): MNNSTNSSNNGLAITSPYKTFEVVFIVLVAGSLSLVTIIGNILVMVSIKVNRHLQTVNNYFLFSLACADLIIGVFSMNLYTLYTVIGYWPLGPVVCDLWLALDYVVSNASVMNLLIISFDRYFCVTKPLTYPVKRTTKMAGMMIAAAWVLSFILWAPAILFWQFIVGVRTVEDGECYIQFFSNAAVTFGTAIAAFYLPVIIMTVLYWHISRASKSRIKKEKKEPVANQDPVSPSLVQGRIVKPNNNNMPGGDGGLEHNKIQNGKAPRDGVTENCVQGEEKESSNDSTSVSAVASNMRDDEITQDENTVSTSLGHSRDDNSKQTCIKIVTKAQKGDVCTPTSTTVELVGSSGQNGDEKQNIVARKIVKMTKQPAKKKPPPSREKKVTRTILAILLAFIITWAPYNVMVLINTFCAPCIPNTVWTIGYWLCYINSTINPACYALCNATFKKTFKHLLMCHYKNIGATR
Outline: (§1)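 Competition against 0.3 nM [3H]NMS in rat total heart homogenate (1:300 in 100 mM NaCl, 10 mM MgCl2, 20 mM HEPES, pH 7.4, cheesecloth-filtered). 1 mL homogenate incubated 45 min at 30 °C with a range of cold ligand concentrations. Pellets obtained by centrifugation, washed twice with saline, solubilized and counted. Nonspecific binding taken with 1 µM racemic QNB. Quadruplicate assays.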

[2] = target: T2, Muscarinic acetylcholine receptor M3 (Rattus norvegicus, UniProt P08483); assay: Binding affinity for glandular muscarinic acetylcholine receptor M3 in rat assayed using 0.3 nM [3H]N-methylscopolamine as radioligand
T2 sequence (P08483 whole entry): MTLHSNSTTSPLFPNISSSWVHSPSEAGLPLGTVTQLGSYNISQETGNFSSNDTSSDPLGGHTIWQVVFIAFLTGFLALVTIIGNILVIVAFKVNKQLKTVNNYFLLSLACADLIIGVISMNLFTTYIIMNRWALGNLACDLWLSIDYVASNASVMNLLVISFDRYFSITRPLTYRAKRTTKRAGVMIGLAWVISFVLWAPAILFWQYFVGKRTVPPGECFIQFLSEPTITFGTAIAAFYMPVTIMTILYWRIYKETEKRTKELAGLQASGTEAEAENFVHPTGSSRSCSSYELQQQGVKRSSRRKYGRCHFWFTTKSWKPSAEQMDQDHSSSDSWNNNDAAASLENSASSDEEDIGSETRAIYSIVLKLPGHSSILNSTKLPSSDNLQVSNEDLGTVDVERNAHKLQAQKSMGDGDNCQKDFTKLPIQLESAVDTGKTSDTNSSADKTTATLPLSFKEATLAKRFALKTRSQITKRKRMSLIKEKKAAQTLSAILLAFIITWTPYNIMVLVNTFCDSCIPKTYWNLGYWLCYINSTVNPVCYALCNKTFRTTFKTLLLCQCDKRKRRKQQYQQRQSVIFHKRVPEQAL
Outline: (§2)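 1 mL homogenate incubated 45 min at 30 °C with 0.3 nM [3H]NMS plus varying unlabeled compound. Bound ligand separated by centrifugation, saline-washed pellet scintillation counted. Nonspecific binding defined with 1 µM racemic QNB. Run in quadruplicate.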

[3] = target: Muscarinic receptor M2 and M3 (Rattus norvegicus) (UniProt P08483+P10980); assay: Selectivity ratio for glandular muscarinic receptor 3 and cardiac muscarinic receptor 2 in rat
Sequence of Muscarinic receptor M2 and M3 (Rattus norvegicus) (P08483 whole entry, looked up, one chain of several): as the sequence (P08483 whole entry) above

[4] = target: T2, Muscarinic acetylcholine receptor M3; assay: Binding affinity of compound for glandular Muscarinic acetylcholine receptor M3 in rat using 0.3 nM [3H]N-methylscopolamine as radioligand; outline: as §2
[5] = system: Muscarinic acetylcholine receptors M2 & M3 (Rattus norvegicus); assay: Selectivity ratio for glandular muscarinic receptor 3 and cardiac muscarinic receptor 2 in rat
[6] = target: T1, Muscarinic acetylcholine receptor M2; assay: Binding affinity of compound for cardiac Muscarinic acetylcholine receptor M2 in rat using 0.3 nM [3H]N-methylscopolamine as radioligand; outline: as §1

| Compound | IC50 [1] | IC50 [2] | Ratio [3] | IC50 [4] | Ratio [5] | IC50 [6] |
| --- | --- | --- | --- | --- | --- | --- |
| CCN(CC)CC1CCCCN1CC(=O)N1c2ccccc2C(=O)Nc2cccnc21 (stereo in doubt; 28) [OTENZEPAD] | 400 nM | 10000 nM | – | – | – | – |
| CCN(CC)CCCC1CCCCN1CC(=O)N1c2ccccc2C(=O)Nc2cccnc21 (centres undefined) | 60 nM | 200 nM | 3.3 | – | – | – |
| CCN(CC)CC1CCCCN1CC(=O)N1c2ccccc2C(=O)Nc2cccnc21 (stereo in doubt; 29) | – | – | 120 | – | – | – |
| CCN(C)CC1CCCCN1CC(=O)N1c2ccccc2C(=O)Nc2cccnc21 (centres undefined) | 120 nM | 1500 nM | 12.5 | – | – | – |
| CCN(CC)CCC1CCCCN1CC(=O)N1c2ccccc2C(=O)Nc2cccnc21 (centres undefined) | 330 nM | 1000 nM | 3 | – | – | – |
| CCCCN(C)CC1CCCCN1CC(=O)N1c2ccccc2C(=O)Nc2cccnc21 (centres undefined) | 100 nM | 200 nM | 2 | – | – | – |
| CCN(CC)CC1CCCCN1CC(=O)N1c2ccc(C)cc2C(=O)Nc2cccnc21 (centres undefined) | 30 nM | 1000 nM | 33.3 | – | – | – |
| CCN(CC)CC1CCCCN1CC(=O)N1c2ccccc2C(=O)Nc2cccnc21 (stereo in doubt; 28) | – | – | 25 | – | – | – |
| CCN(CC)CC1CCCCN1CC(=O)N1c2cc(Cl)ccc2C(=O)Nc2cccnc21 (centres undefined) | 40 nM | – | 37.5 | – | – | – |
| O=C1Nc2cccnc2N(C(=O)CN2CCCCC2CN2CCCC2)c2ccccc21 (centres undefined) | 560 nM | 1500 nM | 2.7 | – | – | – |
| CCN(CC)CC1CCCCCN1CC(=O)N1c2ccccc2C(=O)Nc2cccnc21 (centres undefined) | 2000 nM | 15000 nM | 7.5 | – | – | – |
| CN(C)CC1CCCCN1CC(=O)N1c2ccccc2C(=O)Nc2cccnc21 (centres undefined) | 140 nM | 1000 nM | 7.1 | – | – | – |
| CCN(CC)CC1CCCCN1CCC(=O)N1c2ccccc2C(=O)Nc2cccnc21 (centres undefined) | 220 nM | 600 nM | 2.7 | – | – | – |
| CCN(CC)CC1CCCCN1CC(=O)N1c2ccc(Cl)cc2C(=O)Nc2cccnc21 (centres undefined) | 100 nM | 4000 nM | 40 | – | – | – |
| CCN(CC)CC1CCCCN1CC(=O)N1c2ccc(Br)cc2C(=O)Nc2cccnc21 (centres undefined) | 150 nM | 4000 nM | 26.6 | – | – | – |
| CCN(CC)CC1CCCCN1CC(=O)N1c2ccccc2C(=O)Nc2cccnc21 (stereo in doubt; 10) | – | – | 42.8 | – | – | – |
| CCN(CC)CC1CCCCN1CC(=O)N1c2ccccc2C(=O)Nc2cccnc21 (stereo in doubt; 29) [OTENZEPAD] | 50 nM | 6000 nM | – | – | – | – |
| CCN(CC)CC1CCN(CC(=O)N2c3ccccc3C(=O)Nc3cccnc32)CC1 | 800 nM | 4000 nM | 5 | – | – | – |
| CCCN(CCC)CC1CCCCN1CC(=O)N1c2ccccc2C(=O)Nc2cccnc21 (centres undefined) | 1500 nM | 6000 nM | 4 | – | – | – |
| O=C1Nc2cccnc2N(C(=O)CN2CCCCC2CN2CCCCC2)c2ccccc21 (centres undefined) | – | – | – | 1500 nM | 2.5 | 600 nM |
| CCN(CC)CC1CCCN1CC(=O)N1c2ccccc2C(=O)Nc2cccnc21 (centres undefined) | 150 nM | 2000 nM | 13 | – | – | – |
| CCN(CC)CC1CCCCN1C(=O)N1c2ccccc2C(=O)Nc2cccnc21 (centres undefined) | 5000 nM | > 10000 nM | > 2 | – | – | – |
| CN(CC1CCCCN1CC(=O)N1c2ccccc2C(=O)Nc2cccnc21)C1CCCCCC1 (centres undefined) | 30 nM | 70 nM | 2.3 | – | – | – |
| CN(CC1CCCCN1CC(=O)N1c2ccccc2C(=O)Nc2cccnc21)C1CCCCC1 (centres undefined) | 60 nM | 150 nM | 2.5 | – | – | – |
| CCN(CC)CC1CCCN(CC(=O)N2c3ccccc3C(=O)Nc3cccnc32)C1 (centres undefined) | 170 nM | 300 nM | 1.8 | – | – | – |
| CCc1ccc2c(c1)C(=O)Nc1cccnc1N2C(=O)CN1CCCCC1CN(CC)CC (centres undefined) | 200 nM | 2000 nM | 10 | – | – | – |
| CCNCC1CCCCN1CC(=O)N1c2ccccc2C(=O)Nc2cccnc21 (centres undefined) | 600 nM | 3000 nM | 5 | – | – | – |
| O=C1Nc2cccnc2N(C(=O)CN2CCCCC2CN2CCOCC2)c2ccccc21 (centres undefined) | > 1000 nM | 4000 nM | < 4 | – | – | – |
| CCN(CC)CC1CCCCN1CC(=O)N1c2ccccc2C(=O)Nc2cccnc21 (stereo in doubt; 10) [OTENZEPAD] | – | 6000 nM | – | – | – | – |
| CCN(CC)CC1CCCCN1CC(=O)N1c2cc(C)ccc2C(=O)Nc2cccnc21 (centres undefined) | 70 nM | 2000 nM | 28.5 | – | – | – |
